Source: the EternaBench riboswitch data

System: MS2 coat protein
Experiment: apparent Kd, MS2 coat protein; higher = weaker binding; RNA-MaP array
Summary of the method: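 On an Illumina sequencing chip, sequenced DNA templates served for transcription of the designed RNAs, which were then bound at room temperature by fluorescently labeled MS2 coat protein at 1.5 nM to 3 μM, with or without input ligand. Apparent Kd is the median of the fits to each cluster's binding curve. Only designs measured on at least 10 clusters were kept.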

[1] = designed as: ON switch for flavin mononucleotide, no ligand
[2] = ligand present: flavin mononucleotide, designed as: ON switch for flavin mononucleotide
[3] = designed as: OFF switch for flavin mononucleotide, no ligand
[4] = ligand present: flavin mononucleotide, designed as: OFF switch for flavin mononucleotide
[5] = designed as: OFF switch for theophylline, no ligand
[6] = ligand present: theophylline, designed as: OFF switch for theophylline
[7] = designed as: ON switch for tryptophan, no ligand
[8] = ligand present: tryptophan, designed as: ON switch for tryptophan
[9] = designed as: OFF switch for tryptophan, no ligand
[10] = ligand present: tryptophan, designed as: OFF switch for tryptophan

Sequence	apparent Kd [1]	apparent Kd [3]	apparent Kd [4]	further results
GGAAAACCUCGAGGAUAUAGCACAUGAGGAUCACCCAUGUACCAUAAGUGUUGACAAAAGAGAGACUAGAAGGCGAAUCAAACC	13.1 nM			apparent Kd [2]: 11.6 nM
CAAAUGUGCACUCGUGAUACAUGAGGAUCACCCAUGUCAACUAAGGAUAUCUGGAAGUCACAUCGAGAGAAGGUAGCGUACCCU		10.5 nM	9.44 nM	
CUCGUACAUGAGGAUCACCCAUGUCAGGAUAUUACUGUCGAGUCCAAAACUAGAAAGGUAAGAAGGGACACAUU		13.3 nM	17.8 nM	
UAAGUUUUAGAGAAGGCCUGGAAUUGCUGUGCAGGAGGAUAUCUGGGACAUGAGGAUCACCCAUGUAGCCGCUAAGCGUAAGGG		46.6 nM	83.1 nM	
AUCACAACCAAGAAGGGUCAGAUAACUCGAGAGACAGGAUAUUGAACAACAUAGUCAACAUGAGGAUCACCCAUGUAAAAUAAA	54 nM			apparent Kd [2]: 24.2 nM
CUGCUCUGUACUGAAGGAGAUACAUGAGGAUCACCCAUGUGCAGAAGGUGCUCAUUAAUAAUCGGCAAGGAUAUGCGGGCUUGA	925 nM			apparent Kd [2]: 390 nM
AUAAAGGAAGGAUAUACAUGAGGAUCACCCAUGUUGAAAUACAGAAAAGGAGAAACAAGUAGAAGGACCGAUGU		14.2 nM	11.6 nM	
GAGCGCAGUUUACAACAUACUAACACAGAUACCAGAAAUUUUAUGUUCCCUUGGCAGCUGACAACAUGAGGAUCACCCAUGUGCU				apparent Kd [5]: 17.1 nM; apparent Kd [6]: 17.7 nM
UCACAUGAGGAUCACCCAUGUAAAUCACACGACGGUGCUGUCAAGGAUAUGUUACGCUCAGGGCUACAGAAGGUGAUGGUCAAG	52.7 nM			apparent Kd [2]: 25.2 nM
CGGCGCUUAGGAUAUUAGAGAUGCAACAUGAGGAUCACCCAUGUGAUGAGGGUUGGCAGCUAAGAAGGAAGCAUCC		86 nM	61.5 nM	
GACCAUCACCAGAAGGUCCUCCACCAGCGAGAUCCGACAUGAGGAUCACCCAUGUACUGUGGAUGGAAGGAUAUGGAAGGCUCU		46.9 nM	116 nM	
GAUAAAGCAGGAUAUACAUACCGGCCAUGACUAAAAGAAGGACAUGAGGAUCACCCAUGUAGAAGGGCUUAAAA		15.7 nM	30.5 nM	
UAACAUGAGGAUCACCCAUGUAACCAUCUCCAAGUCGGUAGGCAGGAUAUGUACAUAAUGGAAGAACAGAAGGGCCGGUCCGAG	31.1 nM			apparent Kd [2]: 9.9 nM
GCUAUAUUUGAGAAGGGAGGAUGCUUCACAGAGCUUAGACCAGACAUGAGGAUCACCCAUGUGCCUCAGGAUAUCAAUAUCGAU	27.3 nM			apparent Kd [2]: 8.5 nM
CUGCAGACCCAGAAGGUUCACAUGAGGAUCACCCAUGUGCCUAUCAAUAAGUAAGGUAAAGGCUGAAAGGAUAUGGGUAAAGGA	10.7 nM			apparent Kd [2]: 8.47 nM
UGGGAUAGCCAGAAGGUGGAAGCAACAACUGUCCAAGGAUAUGGUUGUUAUAAGGCAUCACACAUGAGGAUCACCCAUGUUAAU	83.2 nM			apparent Kd [2]: 35.2 nM
GGGUUACUCUAUGAUACCAGUUCCAUGCCGAAACCUGUGUACAUGAGGAUCACCCAUGUGAACCCUUGGCAGCAUUAAUCAACUG				apparent Kd [5]: 97.5 nM; apparent Kd [6]: 258 nM
GACGGGCCUAUUGAUACCAGACCUAGUGACAACAUGAGGAUCACCCAUGUGACGGCAAAAGUCCCUUGGCAGCAAGUAGAAAUAA				apparent Kd (designed as: ON switch for theophylline, no ligand): 12.6 nM; apparent Kd (ligand present: theophylline, designed as: ON switch for theophylline): 12.3 nM
GACAGAAGGUAGAAGGUGGUUCUCCUCACCCACUUUGAGGACAUGAGGAUCACCCAUGUCAAAACCAAGGAUAUACUACGUCGU	89.8 nM			apparent Kd [2]: 18.2 nM
UUUCAAGUAUCGGCCGCCACUCUAGUUGGUUGUUCAAUCCGAUUACAUGAGGAUCACCCAUGUCUGAGGACCGGGAUAAAGUAAU				apparent Kd [7]: 26.1 nM; apparent Kd [8]: 31.8 nM
ACAGAACGAGGAUAUCCACUUUGAUACAUGAGGAUCACCCAUGUCCUGAAAGUGUUUCAGGGAGAAGGCGUACCUA		18 nM		
ACAAGGAGUCAAGGAUAUGAUAGAAGUUACACAUGAGGAUCACCCAUGUUUCUCCGGUGUCAGAAUCAGAAGGUGAGUAUGCAU		85.2 nM	74.7 nM	
CUGCCACGAACGGCCGCCACUUACAUGAGGAUCACCCAUGUGCCUGCGCACAAAGAAUGUCAAGAAAGGACCGGGUUCAAAUAGU				apparent Kd [9]: 61.3 nM; apparent Kd [10]: 66.8 nM
GCAAUUCUUGAGAAGGUCGUAGUGCGCAGACCAAAAGCACAUGAGGAUCACCCAUGUGAUCAAACGAAGGAUAUCACAGUAGAA		51.9 nM	49.3 nM	
AAACUGAUCUUCAGGAGUCACUAUAUCUCCCGAGGACCGGUACGGCCGCCACUCGAACGUUUACAUGAGGAUCACCCAUGUGACU				apparent Kd [9]: 14.8 nM; apparent Kd [10]: 19.6 nM
CAUGUGUAAGGAUAUGCGUCGAUAUCAACUAACUAUAUGAUGCAGAAGGUACAUGAGGAUCACCCAUGUGAACU		30.3 nM	118 nM	
CUCUACAUGAGGAUCACCCAUGUAUUAAUACAACUGGGUGCUAGAAGGUGCACUUAAGAAUAGGGCAAGGAUAUAGACCGUUCA		158 nM	77.4 nM	

Sequence	apparent Kd [1]	apparent Kd [3]	apparent Kd [4]	further results
CUUUGUGGCCAAGGAUAUCCUGGCACAGUACAUGAGGAUCACCCAUGUCGAAGACAUGGUCGUACGGAGAAGGUGGGCACCCUC	511 nM			
UUUACACACUCAGGAUAUGAAUUCAAUUUAUCGGGCCGCUAACAUGAGGAUCACCCAUGUAACAUUCAGAAGGGAGAAGAGCCA		17.5 nM	13.7 nM	
GGAAUCGGAUUAGAGGAUAUCGAUCUGUUAACAUGAGGAUCACCCAUGUGGACGCUUCAUUCGAACGAGAAGGCUAGAUGGACACC	23.8 nM			apparent Kd [2]: 16.8 nM
CCAUGAAGCGAGGAUAUUCUCACUGCCAAGUUGGAAGAAGGCGCUACAUGAGGAUCACCCAUGUAGUCAGUCCG		5.07 nM	5.32 nM	
CGACAUAACCGAGGAUAUCGCUGACGUAAGCACAUGAGGAUCACCCAUGUGAGUGAGAGUGAGUACGAGAAGGCGGAAUUAAGG	53.3 nM			apparent Kd [2]: 16.5 nM
AAUACACAUGAGGAUCACCCAUGUAAGGAUAUCAAGCAUCAAACAUUAGAGUGAGGAGUGAGAAGGUACAUCAC		20.1 nM	16.3 nM	
AAGAACAUGAGGAUCACCCAUGUGAUCGUUCGAGGACCGGUACGGCCGCCACUCGGACCUGUGUCCAGGCACGGGCCGACGCGAC				apparent Kd [7]: 77.8 nM; apparent Kd [8]: 38.2 nM
UAGUAACAUGAGGAUCACCCAUGUGAGGAUAUCUGGCUAGGCUAAAGCAGAGAAACCAAGAGAAGGCACGGGAU		19.4 nM	20.8 nM	
UGUAGACAUGAGGAUCACCCAUGUGCAACUGCAACAGGAUAUAGGGAGCGAUAGGAACGCCUAGAAGGGUUGAUCU	28.2 nM			apparent Kd [2]: 24.6 nM
GUACCGUAAACGGCCGCCACUGACAUGAGGAUCACCCAUGUGCUGGUGGUGCACAACCUCAGGUUCAGGACCGGGUUUCCGAGCU				apparent Kd [9]: 25.1 nM; apparent Kd [10]: 55 nM
GAUUGCGGUGUGAGGAUAUCUGUUUAACAAAAGCCAGAGAAGGCACAUGAGGAUCACCCAUGUAGAUGCCGGCC		8.38 nM	10.5 nM	
GUCGCAUGAGGAUAUACAUGAGGAUCACCCAUGUAUCUACGCAUGGGAAGACACCAAUGUAGAAGGCAUCUCAA		64.2 nM	21.5 nM	
AUCGGCGCACAGAAGGGACGAUCAAACUGCUGAUCACAUGAGGAUCACCCAUGUUGUUUGGAUAGUCAGGAUAUGUUGACCAUG		17.6 nM	16 nM	
UGUACCUGUAUCUGGUCCAUAGUAUAACCUCGAGGACCGGUACGGCCGCCACUCGUCGGACCACAUGAGGAUCACCCAUGUACCG				apparent Kd [9]: 11.6 nM; apparent Kd [10]: 12.7 nM
GCGUGAGCGACGUGUCUUCCACAUGAGGAUCACCCAUGUCGCAGAAGGACUUGAAUCGUAUUAAAGUAGGAUAUGCGUAGGACG	38.3 nM			apparent Kd [2]: 29 nM
AUUGUCAAGUCGGCCGCCACUUCUGCCAUGGCCACCAGUCGACAUGAGGAUCACCCAUGUCUCUUAAGGACCGGGACUUUCAAUU				apparent Kd [7]: 13.2 nM; apparent Kd [8]: 12.1 nM
UAAGAAGUCCAGAAGGUAGCCCUACCGUACAGCUAAGGAUAUGGCUCACCGGUUUCAACAUGAGGAUCACCCAUGUCCUCCCGG	55.9 nM			apparent Kd [2]: 36.3 nM
GCGAAGCGAGGAUAUUAAUCCGUACACAUGAGGAUCACCCAUGUGAAUCAAUCAUGUGGUUAAGAAGGCGCGUGGG		541 nM	73.2 nM	
UGCCUCCAGCGAGGAUAUAUGUAGAGAUACACCAUAGAAGGCGCUGUAGUGGAACAUGAGGAUCACCCAUGUGACCUCGCCCGG		13.2 nM	17.6 nM	
AGGAGGCAUAAGAAGGGUACAUGUAUUGGGUGUACAGGAUAUUACAGGUGCCGCACAUGAGGAUCACCCAUGUUAUCAUUGUGC		39 nM	34 nM	
UCGAUGGUACCCGAUACCAGCAAUACAUCACAGACCUGAUACAUGAGGAUCACCCAUGUGUGCCCUUGGCAGCGGGUCCUGAAAA				apparent Kd [5]: 17.8 nM; apparent Kd [6]: 38.1 nM
GCCAAAAUACCCGAUACCAGUAUUAAUAGCACAACCUCACACAUGAGGAUCACCCAUGUAUACCCUUGGCAGCGGCCUAACAUAA				apparent Kd [5]: 36.9 nM; apparent Kd [6]: 102 nM
CUUGUACAUGAGGAUCACCCAUGUGUCCGUAUCAAAGGAUAUAGCAUAUUCGCAGUGGUGCUAGAAGGUUGUAUAC	20.9 nM			apparent Kd [2]: 10.5 nM
UGAUGUAACAGAGGAUAUCACUCAAAUGCGGGCAUGUCGCACAUGUACAUGAGGAUCACCCAUGUUGAGAAGGCUGUGGUGCAA	145 nM			apparent Kd [2]: 47.5 nM
ACAACUGCAGGAUAUACGAGGGCCGAGGUAUCCGUCCUCGGACAUGAGGAUCACCCAUGUAGAAGGGCAACGAU		20.9 nM	24.1 nM	
AACACACCAAAUGAUACCAGCUACAACAUGAUACAAAACCACAUGAGGAUCACCCAUGUAAGCCCUUGGCAGCAUACUACUGUAA				apparent Kd [5]: 18.1 nM; apparent Kd [6]: 42.5 nM
GAUAGGUGAGGAUAUGUGAGUGAUCACAUGAGGAUCACCCAUGUUGACUCAUGUUGGCUUACAGAAGGCACAGGAA		137 nM	97.2 nM	
